Assay outcomes deposited in PubChem BioAssay by several laboratories.
Most compounds without a hit are left out; they make up all but 2.1% or so of the library.
APJ antagonist = blocks the human apelin receptor APJ. CHO-K1 APJ beta-arrestin complementation, luminescence. inhibition, % at 20 µM. hit rate 0.32% among 330,000;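 active = inhibition above about 40% at 20 µM, limit read from the data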;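 note: cells challenged with 10 nM apelin-13 agonist together with compound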
CCR6 antag = antagonists of human CCR6 receptor. CHO-K1 CCR6 PathHunter beta-arrestin, luminescence, CCL20-stimulated. inhibition, % at 20 µM. hit rate 0.49% among 340,000;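 active = compounds whose inhibition of the agonist-driven luminescence signal at 20 µM reaches about 50%, limit read from the data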;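 note: cells stimulated with CCL20 at 14 nM final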
APJ agonist = agonists of human APJ apelin receptor | P35414 | CHO-K1 APJ PathHunter beta-arrestin, luminescence; 0% DMSO wells, 100% apelin | activation, % at 20 µM | hit rate 0.11% among 330,000 | AID 2520;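 active = activation more than six SD over the plate average, tested at 20 µM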
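Assay system – PathHunter CHO-K1 APJ (AGTRL-1) beta-arrestin reporter cells · Compound – one dose, 20 µM compound, 1% DMSO · Timing – compound 90 min 25 °C, reagent 1 h · Measured by – luminescence from split beta-galactosidase complementation, Galacton Star/Emerald II substrate · Measure – beta-arrestin recruitment to APJ as agonist activity, luminescent signal · Benchmarks – DMSO vs Apelin-13 10 nM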
EBI2 antag = antagonists of human EBI2 receptor. P32249. EBI2 beta-arrestin recruitment, luminescence, 7a,25-OHC stimulated. inhibition, % at 5 µM. hit rate 0.81% among 360,000; in the data active = inhibition above about 38%;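 note: enzyme fragment complementation signal reports receptor beta-arrestin coupling in cells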
CXCR6 block = CXCR6 (human) receptor inhibition. O00574. CHO-K1 PathHunter CXCR6 beta-arrestin, luminescence. inhibition, % at 20 µM. hit rate 0.36% among 360,000. AID 602244; in the data active = inhibition above about 34%, passing the limit was not always enough;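 note: antagonist mode with CXCL16 agonist at 10 nM final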
Target sequence (O00574 whole entry, looked up): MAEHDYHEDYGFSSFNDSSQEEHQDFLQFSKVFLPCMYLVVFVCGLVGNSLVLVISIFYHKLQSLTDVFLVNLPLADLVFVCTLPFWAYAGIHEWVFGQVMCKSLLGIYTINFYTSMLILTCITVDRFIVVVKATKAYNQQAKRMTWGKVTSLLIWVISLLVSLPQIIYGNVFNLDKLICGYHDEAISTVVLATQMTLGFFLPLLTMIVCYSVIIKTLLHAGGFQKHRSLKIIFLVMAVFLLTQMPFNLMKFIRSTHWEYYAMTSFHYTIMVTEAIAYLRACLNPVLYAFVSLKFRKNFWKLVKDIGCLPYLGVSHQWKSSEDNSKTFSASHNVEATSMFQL
HTR2A ag = mouse HTR2A agonism via beta-arrestin recruitment; P35363; CHO-K1 mHTR2A beta-arrestin complementation, luminescence; percent of 30 µM serotonin response; activation, % at 7.6 µM; hit rate 0.66% among 360,000;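 active = activation above a run cutoff, the mean activation of all tested compounds plus 3 SD, cut at about 14% in these data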
APJ ag conf = confirmation of human APJ apelin receptor agonists; CHO-K1 APJ PathHunter beta-arrestin, luminescence; AID 2764; hit rate 10% among 310; activation, % at 20 µM; shares compounds with APJ agonist;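 active = activation above 40%, taking the highest of four retests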
Large screens that a line does not name were inactive (follow-up assays come after a bar, where shown).

COC(=O)c1ccc(NS(=O)(=O)c2cc(C)ccc2OC)cc1	none
CCC(=O)NCCc1c[nH]c2ccccc12	none
Cc1cc(C)nc(/N=C(\N)Nc2ccc(OCCC(C)C)cc2)n1	APJ agonist 16 | APJ ag conf inactive
CC1=NNC(=O)/C1=C\c1cn(-c2ccccc2)nc1-c1cccs1	APJ agonist 26, EBI2 antag 68 | APJ ag conf inactive
Cc1nnc(N2CCCC(C(=O)Nc3cc(F)ccc3F)C2)c2nn(-c3ccccc3)c(C)c12 (stereo unspecified)	APJ agonist 21 | APJ ag conf inactive
Cc1ccc(C)c(NC(=O)/C(C#N)=C/c2ccc(Sc3nncn3C)c([N+](=O)[O-])c2)c1	APJ agonist 44 (no result: CCR6 antag, EBI2 antag, CXCR6 block, HTR2A ag) | APJ ag conf inactive
COc1cc(C(=O)NC(=S)Nc2ccc([N+](=O)[O-])cc2)cc(OC)c1OC	APJ antagonist 41.4
CN(CC(=O)Nc1ccc(F)c(F)c1F)C(=O)c1cc(-c2ccncc2)nc2ccccc12	none
O=c1c2ccccc2nc(COc2ccccc2)n1/N=C/c1c[nH]c2ccccc12	none
COc1ccccc1C(=O)N/C(=C\c1ccccc1)C(=O)NC(C)C(=O)O (stereo unspecified)	none
CC(CC(=O)N1CCN(c2cccc(Cl)c2)CC1)S(=O)(=O)c1ccc2c(c1)NC(=O)CO2 (stereo unspecified)	APJ agonist 33 | APJ ag conf inactive
O=C(CN1C2CCCC1CC(NC(=O)c1ccco1)C2)Nc1ccccc1 (stereo unspecified)	none
CC(=O)Nc1ccc(NC(=O)c2csc([C@@H]3O[C@H](CO)[C@H](O)[C@H](O)[C@H]3O)n2)cc1	none (no result: APJ antagonist, CCR6 antag, APJ agonist)
N#Cc1ccc(CN2CCN(C(=O)CCNS(=O)(=O)c3ccc(F)c(Cl)c3)CC2)cc1	HTR2A ag 48.8
CS(=O)(=O)c1ccc2nc(NC(=O)Nc3cccc(Cl)c3)sc2c1	APJ agonist 28 | APJ ag conf inactive
COc1ccc(C(=O)O/N=C(\N)Cc2ccc([N+](=O)[O-])cc2)c(OC)c1	APJ agonist 21 | APJ ag conf inactive
c1ccc(CN2CCN(CCCNc3ccc4nnc(-c5ccccc5)n4n3)CC2)cc1	none
CC1=C(C)/C(=N\OS(=O)(=O)c2ccccc2)C=CC1=O	CCR6 antag 87, APJ agonist 41, CXCR6 block 51 | APJ ag conf inactive
CC(=O)N/C(=C\c1ccccc1)C(=O)OCC(=O)c1c(N)n(CC(C)C)c(=O)n(C)c1=O	none
CCN(CC)c1nc(-c2ccccc2)nc2ccccc12	none
CCCCNc1c(-c2ccc(OC)c(Sc3ccc(OC)cc3)c2)nc2ccccn12	APJ agonist 37 | APJ ag conf inactive
CS(=O)(=O)c1cnc(-c2ccccc2)nc1Sc1ccc(F)cc1	APJ agonist 18 | APJ ag conf inactive
Cc1cc(N/N=C/c2ccc(O)cc2)c2cccc(C)c2n1	none
S=C(NNc1ccc2ccccc2c1)NC1CCCCC1	CCR6 antag 54, EBI2 antag 45
COc1ccc(-c2noc(C3CCCN(C(=O)Nc4ccccc4F)C3)n2)cc1 (stereo unspecified)	none
O=C(CNC(=O)c1n[nH]c2ccccc12)Nc1ccc(F)c(F)c1F	none
COc1cc2c(cc1NC(=O)c1cccc([N+](=O)[O-])c1)oc1ccccc12	APJ agonist 42 | APJ ag conf 53
Cc1cc(C)cc(N2C(=O)C=CC2=O)c1	CXCR6 block 95 (no result: APJ antagonist, CCR6 antag, APJ agonist)
CCCCc1cc(O)c(CCCC)c(O)c1	APJ agonist 13 | APJ ag conf inactive
CCCn1c(=O)c(C(=O)Nc2c(C)n(C)n(-c3ccccc3)c2=O)c(O)c2ccccc21	APJ agonist 26 | APJ ag conf inactive
CC(=O)Nc1ccc(S(=O)(=O)Nc2cccc3[nH]ncc23)cc1	none
CC(C)c1ccc(NC(=O)COc2ccc(S(=O)(=O)N3CCOCC3)cc2)cc1	none
COc1ccc2c(c1)c1nc3n(c(=O)c1n2CC(=O)Nc1cc(C)[nH]n1)CCS3	none (no result: CCR6 antag, EBI2 antag, CXCR6 block, HTR2A ag)
CC(C)C[C@@H](CO)N(Cc1ccccc1)S(=O)(=O)N(Cc1ccccc1)[C@H](CO)CC(C)C	APJ agonist 11 | APJ ag conf inactive
CCCn1c(CN2CCN(c3cccc(Cl)c3)CC2)nc2c1c(=O)n(C)c(=O)n2C	none
CC(=O)NC1(c2nnnn2CCOC(=O)Nc2ccc(Cl)cc2)CCCCC1	none
CCCC(=O)N1CCN(c2ccc(NC(=O)c3cc4ccccc4o3)cc2Cl)CC1	APJ agonist 30 | APJ ag conf inactive
O=C(CN1CCCC1)Nc1c(C(=O)C2CC2)oc2ccccc12	none
CC(C)NC(=O)C(=O)NCC(c1ccc2c(c1)OCO2)N1CCOCC1 (stereo unspecified)	none
CCCCNc1c(-c2ccc(OC)c(Sc3ccc(OC)cc3)c2)nc2cnccn12	none
CSc1nc2sc(-c3ccccc3)cc2c(=O)n1N	none
CCN(CC(=O)Nc1c(F)cccc1F)C(=O)c1ccc(Cl)c(S(=O)(=O)N2CCCC2)c1	none
COc1cc2c(cc1OC)-c1cc(OCc3ccccc3Cl)nc(=O)n1CC2	HTR2A ag 19
COc1ccc(C/C(N)=N/OC(=O)c2cccc([N+](=O)[O-])c2)cc1	APJ agonist 18 | APJ ag conf inactive
Cc1ccc2ncnc(-c3ccccc3)c2c1	none
CCCCCCc1cc2cc(-c3nnc(-c4ccccc4O)o3)c(=O)oc2cc1O	APJ agonist 25 | APJ ag conf 52
N#Cc1ccccc1OCC(=O)Nc1c(C(=O)C2CC2)oc2ccccc12	APJ agonist 40 | APJ ag conf inactive
CC(=O)N1CCN(C(=O)CSc2ncnc3sc(C)c(C)c23)CC1	none
COc1ccc(NC(=O)c2sc(=O)n(Cc3ccc(SC)cc3)c2C)cc1OC	none (no result: APJ antagonist, CCR6 antag, APJ agonist)
O=C(NCCCN1CCN(c2cccc(Cl)c2)CC1)c1ccc(N2CCCC2=O)cc1	none
CCCOc1ccc(C(O)CCNC(CC(=O)O)c2ccccc2)cc1 (stereo unspecified)	none
Cc1ccc(Oc2nnc(-c3ccccc3)cc2C#N)cc1	APJ agonist 22 | APJ ag conf inactive
Cc1oc2c(c1C(=O)c1ccccc1)C(=O)C(=O)c1ccccc1-2	CCR6 antag 70.7
COC(=O)c1c(NC(=O)c2nc3ccccc3s2)sc2c1CCN(C(C)=O)C2	none
